Measurements from ChEMBL document CHEMBL5321284, “Discovery of a First-in-Class Degrader for the Lipid Kinase PIKfyve” (J Med Chem, 2023).
Calls of active or inactive are those of the source. The calls are words filed in the database; no cut-off is given here.

Assays:
[1] = molecular target: T1, von Hippel-Lindau disease tumor suppressor/1-phosphatidylinositol 3-phosphate 5-kinase (Homo sapiens) (UniProt Q9Y2I7+P40337); assay: PROTAC activity at VHL/PIKfyve in human VCaP cells assessed as induction of PIKfyve degradation at 1 uM incubated for 24 hrs by immunoblot analysis; assay type: cell-based
T1 sequence (P40337 whole entry partner): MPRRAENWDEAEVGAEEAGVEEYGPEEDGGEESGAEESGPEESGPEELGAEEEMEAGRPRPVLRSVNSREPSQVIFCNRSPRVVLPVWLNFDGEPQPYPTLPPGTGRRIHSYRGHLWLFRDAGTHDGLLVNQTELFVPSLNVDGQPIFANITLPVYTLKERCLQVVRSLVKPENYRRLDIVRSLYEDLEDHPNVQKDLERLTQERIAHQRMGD
T1 sequence (Q9Y2I7 2-2098 limits assumed): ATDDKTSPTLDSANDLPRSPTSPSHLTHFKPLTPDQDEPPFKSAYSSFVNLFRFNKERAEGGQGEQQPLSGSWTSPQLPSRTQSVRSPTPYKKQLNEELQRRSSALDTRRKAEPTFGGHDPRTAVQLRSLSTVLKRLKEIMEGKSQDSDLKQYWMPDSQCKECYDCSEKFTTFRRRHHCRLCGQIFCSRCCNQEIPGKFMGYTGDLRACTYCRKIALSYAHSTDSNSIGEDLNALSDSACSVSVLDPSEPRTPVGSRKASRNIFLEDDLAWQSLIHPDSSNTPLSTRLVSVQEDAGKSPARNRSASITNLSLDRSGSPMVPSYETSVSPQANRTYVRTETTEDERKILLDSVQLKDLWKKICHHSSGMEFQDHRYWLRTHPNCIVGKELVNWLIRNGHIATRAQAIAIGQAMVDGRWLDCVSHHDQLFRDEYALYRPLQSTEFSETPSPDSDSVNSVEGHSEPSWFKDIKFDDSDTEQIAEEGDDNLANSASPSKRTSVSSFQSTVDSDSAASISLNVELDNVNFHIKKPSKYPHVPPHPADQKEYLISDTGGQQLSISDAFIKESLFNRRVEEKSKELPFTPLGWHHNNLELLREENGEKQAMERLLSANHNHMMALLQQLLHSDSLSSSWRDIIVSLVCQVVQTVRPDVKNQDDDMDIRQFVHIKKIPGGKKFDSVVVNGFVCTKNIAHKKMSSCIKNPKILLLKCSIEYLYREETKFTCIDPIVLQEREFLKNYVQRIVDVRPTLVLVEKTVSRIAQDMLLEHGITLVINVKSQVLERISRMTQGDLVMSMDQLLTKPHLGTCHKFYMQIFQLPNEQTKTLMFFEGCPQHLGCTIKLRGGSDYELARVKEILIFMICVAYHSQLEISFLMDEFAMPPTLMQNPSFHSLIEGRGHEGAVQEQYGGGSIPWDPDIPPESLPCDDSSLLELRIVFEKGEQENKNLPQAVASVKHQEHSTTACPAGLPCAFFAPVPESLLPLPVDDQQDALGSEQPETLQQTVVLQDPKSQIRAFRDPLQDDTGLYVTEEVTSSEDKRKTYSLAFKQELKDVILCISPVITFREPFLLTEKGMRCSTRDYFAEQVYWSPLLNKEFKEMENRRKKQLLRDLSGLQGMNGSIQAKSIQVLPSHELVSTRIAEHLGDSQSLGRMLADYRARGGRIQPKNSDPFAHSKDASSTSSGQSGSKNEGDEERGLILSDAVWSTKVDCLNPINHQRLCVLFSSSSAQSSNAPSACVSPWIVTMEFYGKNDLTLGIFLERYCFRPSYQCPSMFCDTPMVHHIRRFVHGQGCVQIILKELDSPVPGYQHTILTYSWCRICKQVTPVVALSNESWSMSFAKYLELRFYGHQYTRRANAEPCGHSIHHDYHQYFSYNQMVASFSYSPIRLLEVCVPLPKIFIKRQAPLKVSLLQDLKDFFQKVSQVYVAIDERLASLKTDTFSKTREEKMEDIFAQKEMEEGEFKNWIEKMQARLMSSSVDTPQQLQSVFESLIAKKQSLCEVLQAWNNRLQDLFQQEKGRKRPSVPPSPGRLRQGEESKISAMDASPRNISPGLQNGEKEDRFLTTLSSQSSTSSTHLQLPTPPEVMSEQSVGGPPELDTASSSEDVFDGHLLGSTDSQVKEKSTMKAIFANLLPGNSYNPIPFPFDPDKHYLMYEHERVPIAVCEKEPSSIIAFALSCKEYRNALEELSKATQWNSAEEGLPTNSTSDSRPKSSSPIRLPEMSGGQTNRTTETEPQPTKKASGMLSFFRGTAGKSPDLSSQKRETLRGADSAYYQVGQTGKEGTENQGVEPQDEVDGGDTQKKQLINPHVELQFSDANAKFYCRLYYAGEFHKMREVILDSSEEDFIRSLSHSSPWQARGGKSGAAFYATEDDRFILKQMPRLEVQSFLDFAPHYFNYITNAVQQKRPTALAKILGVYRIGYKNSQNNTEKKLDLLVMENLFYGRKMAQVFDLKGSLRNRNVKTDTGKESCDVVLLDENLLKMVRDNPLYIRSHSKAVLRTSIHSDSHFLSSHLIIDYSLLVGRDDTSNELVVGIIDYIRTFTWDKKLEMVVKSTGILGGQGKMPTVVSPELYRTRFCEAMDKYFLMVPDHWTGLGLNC
How it was run: (§1)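 VCaP cells treated 24 h at 0.1 or 1.0 µM; percent PIKfyve degradation determined by immunoblotting.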

[2] = molecular target: T1, von Hippel-Lindau disease tumor suppressor/1-phosphatidylinositol 3-phosphate 5-kinase (Homo sapiens); assay: PROTAC activity at VHL/PIKfyve in human VCaP cells assessed as induction of PIKfyve degradation at 0.1 uM incubated for 24 hrs by immunoblot analysis; assay type: cell-based; how it was run: as §1
VCaP [3] = assay: Antiproliferative activity against human VCaP cells assessed as inhibition of cell proliferation incubated for 4 hrs followed by culturing in compound-free medium for 2 weeks by crystal violet staining based analysis; assay type: functional
How it was run: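 VCaP cells treated 4 h, compound removed, then cultured 2 weeks in drug-free medium; long-term viability by crystal violet staining.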

[4] = molecular target: T1, von Hippel-Lindau disease tumor suppressor/1-phosphatidylinositol 3-phosphate 5-kinase (Homo sapiens); assay: PROTAC activity at VHL/PIKfyve in human VCaP cells assessed as induction of PIKfyve degradation at 100 to 300 nM incubated for 4 hrs followed by culturing in compound-free medium for 72 hrs by immunoblot analysis; assay type: cell-based; settings: dose 100-300 nM
VCaP [5] = assay: Inhibition of autophagy in human VCaP cells assessed as increase in LC3A/B expression at 100 to 300 nM incubated for 4 hrs followed by culturing in compound-free medium for 72 hrs by immunoblot analysis; assay type: functional, cell-based; settings: dose 100-300 nM
How it was run: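 VCaP cells treated 4 h, compounds removed, cultured 72 h in compound-free medium; whole cell lysates immunoblotted for PIKfyve, LC3A/B and GAPDH (RIPA lysis, 4–12% Bis-Tris gels, PVDF, ECL).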

DU-145 [6] = assay: Induction of massive cytoplasmic vacuolization in human RFP-labeled DU-145 cells at 300 nM incubated for 4 hrs; assay type: functional, cell-based
DU-145 [7] = assay: Induction of massive cytoplasmic vacuolization in human RFP-labeled DU-145 cells incubated for 24 hrs; assay type: functional, cell-based; settings: dose 100-3000 nM
How it was run: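 RFP-labeled DU145 cells treated 24 h (300 nM shown); vacuole area per cell quantified from images.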

VCaP [8] = assay: Antiproliferative activity against human VCaP cells assessed as inhibition of cell proliferation incubated for 24 hrs followed by culturing in compound-free medium for 2 weeks by crystal violet staining based analysis; assay type: functional
How it was run: (§2)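 VCaP cells exposed either 24 h then washed and chased 2 weeks in compound-free medium, or continuously for 2 weeks; long-term viability visualized by crystal violet staining; IC50 calculated for each condition.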

VCaP [9] = assay: Antiproliferative activity against human VCaP cells assessed as inhibition of cell proliferation incubated for 2 weeks by crystal violet staining based analysis; assay type: functional; settings: 336 h; how it was run: as §2

| Compound | Activity [1] | Activity [2] | further results |
| --- | --- | --- | --- |
| Cc1cccc(/C=N/Nc2cc(N3CCOCC3)nc(OCCc3ccc(NC(=O)CCC(=O)N[C@H](C(=O)N4C[C@H](O)C[C@H]4C(=O)NCc4ccc(-c5scnc5C)cc4)C(C)(C)C)cc3)n2)c1 | 8% | 0% |  |
| Cc1cccc(/C=N/Nc2cc(N3CCOCC3)nc(OCCNC(=O)CCCCCCCCC(=O)N[C@H](C(=O)N3C[C@H](O)C[C@H]3C(=O)NCc3ccc(-c4scnc4C)cc3)C(C)(C)C)n2)c1 | 31% | 32% |  |
| Cc1cccc(/C=N/Nc2cc(N3CCOCC3)nc(OCCNC(=O)CCCCCCCC(=O)N[C@H](C(=O)N3C[C@H](O)C[C@H]3C(=O)NCc3ccc(-c4scnc4C)cc3)C(C)(C)C)n2)c1 | 17% | 30% |  |
| Cc1cccc(/C=N/Nc2cc(N3CCOCC3)nc(OCCNC(=O)CCCCCCCCCCC(=O)N[C@H](C(=O)N3C[C@H](O)C[C@H]3C(=O)NCc3ccc(-c4scnc4C)cc3)C(C)(C)C)n2)c1 | 21% | 67% |  |
| Cc1cccc(/C=N/Nc2cc(N3CCOCC3)nc(OCCc3ccc(NC(=O)CCCCCCCCCCC(=O)N[C@H](C(=O)N4C[C@H](O)C[C@H]4C(=O)NCc4ccc(-c5scnc5C)cc4)C(C)(C)C)cc3)n2)c1 | 3% | 48% |  |
| Cc1cccc(/C=N/Nc2cc(N3CCOCC3)nc(OCCc3ccc(NC(=O)CCCCCCCC(=O)N[C@H](C(=O)N4C[C@H](O)C[C@H]4C(=O)NCc4ccc(-c5scnc5C)cc4)C(C)(C)C)cc3)n2)c1 | 92% | 84% |  |
| Cc1cccc(/C=N/Nc2cc(N3CCOCC3)nc(OCCc3ccc(NC(=O)CC(=O)N[C@H](C(=O)N4C[C@H](O)C[C@H]4C(=O)NCc4ccc(-c5scnc5C)cc4)C(C)(C)C)cc3)n2)c1 | 0% | 0% |  |
| Cc1cccc(/C=N/Nc2cc(N3CCOCC3)nc(OCCNC(=O)CC(=O)N[C@H](C(=O)N3C[C@H](O)C[C@H]3C(=O)NCc3ccc(-c4scnc4C)cc3)C(C)(C)C)n2)c1 | 0% | 0% |  |
| Cc1cccc(/C=N/Nc2cc(N3CCOCC3)nc(OCCNC(=O)CCCCC(=O)N[C@H](C(=O)N3C[C@H](O)C[C@H]3C(=O)NCc3ccc(-c4scnc4C)cc3)C(C)(C)C)n2)c1 | 10% | 0% |  |
| Cc1cccc(/C=N/Nc2cc(N3CCOCC3)nc(OCCc3ccc(NC(=O)CCCCC(=O)N[C@H](C(=O)N4C[C@@H](O)C[C@H]4C(=O)NCc4ccc(-c5scnc5C)cc4)C(C)(C)C)cc3)n2)c1 | 0% | 0% | IC50 (VCaP [3]): > 3000 nM; Activity [4]: inactive; inhibition (VCaP [5]): inactive; Activity (DU-145 [6]): Active |
| Cc1cccc(/C=N/Nc2cc(N3CCOCC3)nc(OCCc3ccc(NC(=O)CCCCCC(=O)N[C@H](C(=O)N4C[C@H](O)C[C@H]4C(=O)NCc4ccc(-c5scnc5C)cc4)C(C)(C)C)cc3)n2)c1 | 75% | 90% |  |
| Cc1cccc(/C=N/Nc2cc(N3CCOCC3)nc(OCCc3ccc(NC(=O)CCCCCCCCC(=O)N[C@H](C(=O)N4C[C@H](O)C[C@H]4C(=O)NCc4ccc(-c5scnc5C)cc4)C(C)(C)C)cc3)n2)c1 | 45% | 81% |  |
| Cc1cccc(/C=N/Nc2cc(N3CCOCC3)nc(OCCc3ccc(NC(=O)CCCCC(=O)N[C@H](C(=O)N4C[C@H](O)C[C@H]4C(=O)N[C@@H](C)c4ccc(-c5scnc5C)cc4)C(C)(C)C)cc3)n2)c1 | 44% | 47% |  |
| Cc1cccc(/C=N/Nc2cc(N3CCOCC3)nc(OCCNC(=O)CCCCCC(=O)N[C@H](C(=O)N3C[C@H](O)C[C@H]3C(=O)NCc3ccc(-c4scnc4C)cc3)C(C)(C)C)n2)c1 | 0% | 3% |  |
| Cc1cccc(/C=N/Nc2cc(N3CCOCC3)nc(OCCc3ccc(NC(=O)CCCC(=O)N[C@H](C(=O)N4C[C@H](O)C[C@H]4C(=O)NCc4ccc(-c5scnc5C)cc4)C(C)(C)C)cc3)n2)c1 | 0% | 0% |  |
| Cc1cccc(/C=N/Nc2cc(N3CCOCC3)nc(OCCc3ccccn3)n2)c1 [APILIMOD] |  |  | Activity (DU-145 [7]): Dose-Dependent Effect; IC50 (VCaP [8]): 1190 nM; IC50 (VCaP [9]): 254 nM; inhibition (VCaP [5]): inactive; Activity (DU-145 [6]): Active |
| Cc1cccc(/C=N/Nc2cc(N3CCOCC3)nc(OCCc3ccc(NC(=O)CCCCCCC(=O)N[C@H](C(=O)N4C[C@H](O)C[C@H]4C(=O)NCc4ccc(-c5scnc5C)cc4)C(C)(C)C)cc3)n2)c1 | 19% | 26% |  |
| Cc1cccc(/C=N/Nc2cc(N3CCOCC3)nc(OCCNC(=O)CCCCCCC(=O)N[C@H](C(=O)N3C[C@H](O)C[C@H]3C(=O)NCc3ccc(-c4scnc4C)cc3)C(C)(C)C)n2)c1 | 51% | 0% |  |
| Cc1cccc(/C=N/Nc2cc(N3CCOCC3)nc(OCCc3ccc(NC(=O)CCCCCCCCCC(=O)N[C@H](C(=O)N4C[C@H](O)C[C@H]4C(=O)NCc4ccc(-c5scnc5C)cc4)C(C)(C)C)cc3)n2)c1 | 41% | 64% |  |
| Cc1cccc(/C=N/Nc2cc(N3CCOCC3)nc(OCCNC(=O)CCC(=O)N[C@H](C(=O)N3C[C@H](O)C[C@H]3C(=O)NCc3ccc(-c4scnc4C)cc3)C(C)(C)C)n2)c1 | 0% | 0% |  |
| Cc1cccc(/C=N/Nc2cc(N3CCOCC3)nc(OCCNC(=O)CCCC(=O)N[C@H](C(=O)N3C[C@H](O)C[C@H]3C(=O)NCc3ccc(-c4scnc4C)cc3)C(C)(C)C)n2)c1 | 0% | 0% |  |
| Cc1cccc(/C=N/Nc2cc(N3CCOCC3)nc(OCCNC(=O)CCCCCCCCCC(=O)N[C@H](C(=O)N3C[C@H](O)C[C@H]3C(=O)NCc3ccc(-c4scnc4C)cc3)C(C)(C)C)n2)c1 | 32% | 72% |  |
